Data set [1] in a line: Sensitizer enhancement ratio(SER) determined at the maximum nontoxic dose by measuring the number of cells killed at a conc 10 mM (in vitro). The data set is classed as functional, Cricetulus griseus.
Data set [2] can be described thus: Partition coefficient measured between octanol and 0.05 M NH4PO4 (pH 7.4) using shake-flask method. The data set is classed as physicochemical. The following applies: octanol/0.05 M NH4PO4 buffer.
Data set [3] is described as follows: (§1) IC50 of oxic to that of IC50 of hypoxic was determined in V79 cells; hypoxia selective cytotoxicity. In kind it is functional, Cricetulus griseus. Put shortly: (§2)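 V79-171b Chinese hamster cells in RPMI 1640 with 10% fetal calf serum, plated and incubated ca. 18 h at 37 °C, then exposed to a range of compound concentrations for 1 h at 37 °C under oxic or hypoxic conditions. Cells rinsed, colonies grown; ratio taken as IC50(oxic)/IC50(hypoxic). Means of replicate experiments agreeing within ±20%.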

Data set [4] in a line: Sensitizer enhancement ratio(SER) determined at the maximum nontoxic dose by measuring the number of cells killed at a conc 3 mM (in vitro). In kind it is functional, Cricetulus griseus. The gist of the method: (§3)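 V79-171b cells in RPMI 1640 with 10% FCS, held at maximum nontoxic drug level. Made hypoxic by 95% N2/5% CO2 purge for 1 h, then X-irradiated at room temperature (320 kV, ca. 1.5 Gy/min). Drug medium replaced and colonies (≥50 cells) scored at 6-7 days, 37 °C. SER = ratio of doses giving 25% survival on hypoxic curves without vs with drug.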

The species named for the next data set is Cricetulus griseus. The data set can be described thus: The efficiency of radiosensitization is the concentration required to give an SER of 1.6 (in vitro). In kind it is functional. The gist of the method: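 Chinese hamster V79-171b monolayers in RPMI 1640 with 10% FCS, plated ~18 h at 37 °C. Made hypoxic with 95% N2/5% CO2 for 1 h, then given X-rays (320 kV, ~1.5 Gy/min) at room temperature. Drug removed after irradiation; colonies of ≥50 cells scored after 6-7 days. SER is the dose ratio for 25% survival on hypoxic curves ±compound; C1.6 read from SER-versus-concentration plot.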

Data set [5] in a line: Sensitizer enhancement ratio(SER) determined at the maximum nontoxic dose by measuring the number of cells killed at a conc 3.0 mM (in vitro).
The nature of data set [6]: Plating efficiency of drug treated irradiated tumors relative to irradiated only group. In kind it is ADME. Put shortly:
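Mice bearing KHT fibrosarcoma (200–500 mg, hypoxic fraction ca. 20%) given vehicle or compound ip 30–120 min before 15 Gy X-rays. Tumours were excised 18 h later, dissociated to single cells and plated in soft agar. Colonies were stained and counted after 12–16 days. Plating efficiency is relative to the irradiated-only group.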

The test system of another data set is V79. The data set is described as §1. In kind it is functional. The following applies: Cricetulus griseus. The gist of the method:
as §2

The nature of data set [7]: Sensitizer enhancement ratio(SER) determined at the maximum nontoxic dose by measuring the number of cells killed at a conc […] (in vitro). In kind it is functional, Cricetulus griseus. The gist of the method:
as §3

For a further data set, the system named is Mus musculus. The experiment in a line: In vivo radiosensitizing activity measured as maximum tolerated dose in mice. In kind it is functional.
The nature of data set [8]: Sensitizer enhancement ratio(SER) determined at the maximum nontoxic dose by measuring the number of cells killed at a conc 1.9 (in vitro). The data set is classed as functional, Cricetulus griseus. Put shortly:
as §3

A short description of data set [9]: Sensitizer enhancement ratio(SER) determined at the maximum nontoxic dose by measuring the number of cells killed at a conc 2 mM (in vitro). In kind it is functional, Cricetulus griseus.
The nature of data set [10]: Sensitizer enhancement ratio(SER) determined at the maximum nontoxic dose by measuring the number of cells killed at a conc 0.38 mM (in vitro). In kind it is functional, Cricetulus griseus. The gist of the method:
as §3

Data set [11] is described as follows: Sensitizer enhancement ratio(SER) determined at the maximum nontoxic dose by measuring the number of cells killed at a conc 1.5 mM (in vitro). The data set is classed as functional, Cricetulus griseus. Put shortly: as §3
A short description of data set [12]: Sensitizer enhancement ratio(SER) determined at the maximum nontoxic dose by measuring the number of cells killed at a conc 0.75 mM (in vitro). In kind it is functional, Cricetulus griseus.

The record followed here is ChEMBL document CHEMBL1125182, “A new class of analogues of the bifunctional radiosensitizer alpha-(1-aziridinylmethyl)-2-nitro-1H-imidazole-1-ethanol (RSU 1069): the cycloalkylaziridines” (J Med Chem, 1991).

Take `O=C(O)C1CCN1CC(O)Cn1ccnc1[N+](=O)[O-]` (stereo unspecified): the SER in [1] was found to be 2.3. The compound further showed a logD in [2] of -2.02. Also, the “Hypoxic selectivity ratio (IC50 oxic / IC50 hypoxic)” value in data set [3] was 1.

Regarding `O=[N+]([O-])c1nccn1CC(O)CN1C2C3CCC(C3)C21` (stereo unspecified), the SER in [4] was determined as 1.6. Besides, the logD in data set [2] was found to be 1.6. The “Hypoxic selectivity ratio (IC50 oxic / IC50 hypoxic)” value in [3] turned out to be 1.4. For the same compound, in the data set listed under Cricetulus griseus, the C1.6 came to 3 mM.

Regarding `COC(=O)C1CCN1CC(O)Cn1ccnc1[N+](=O)[O-]` (stereo unspecified), in data set [5], the SER came out at 2.1. The same compound showed a logD in data set [2] of -0.29. Also, in data set [3], the “Hypoxic selectivity ratio (IC50 oxic / IC50 hypoxic)” value is 1.

With `O=[N+]([O-])c1nccn1CC(O)CN1C2CCOCC21` (stereo unspecified), in data set [6], the Fold reduction came to 5.7. Moreover, the logD in data set [2] was determined as 0.07. Also, the Cytotoxicity entry with V79 is reported as “Unstable”. The SER in data set [7] was 1.3. Moreover, the maximum tolerated dose (MTD) in the data set with Mus musculus was 800 mg/kg.

Take `O=[N+]([O-])c1nccn1CC(O)CN1C2CCCCC21` (stereo unspecified): the SER in [8] is 1.9. In addition, in [6], the Fold reduction is given as 3.91. The compound also displayed a logD in [2] of 1.07. Moreover, the “Hypoxic selectivity ratio (IC50 oxic / IC50 hypoxic)” value in data set [3] is 1.6. Further, the C1.6 in the data set listed under Cricetulus griseus came out at 0.35 mM. Besides, the MTD in the data set on Mus musculus stood at 400 mg/kg.

In the case of `O=[N+]([O-])c1nccn1CC(O)CNC1COCC[C@@H]1Br` (stereo partly specified), the SER in [4] was determined as 1.8. Besides, the Fold reduction in [6] is given as 13. This compound registered a logD in data set [2] of -0.17. In [3], the “Hypoxic selectivity ratio (IC50 oxic / IC50 hypoxic)” value stood at 1.2. Also, the C1.6 in the data set filed under Cricetulus griseus was found to be 1.8 mM. For the same compound, in the data set on Mus musculus, the MTD was 1500 mg/kg.

For `O=[N+]([O-])c1nccn1CC(O)CN1CCC1` (stereo unspecified), the SER in [9] came out at 2. The compound further registered a logD in data set [2] of -1.51. The “Hypoxic selectivity ratio (IC50 oxic / IC50 hypoxic)” value in data set [3] is given as 1.

Take `O=[N+]([O-])c1nccn1CC(O)CN1C2CCc3ccccc3C21` (stereo unspecified): the SER in data set [10] was 1.2. The same compound registered a logD in [2] of 2.15. Besides, the “Hypoxic selectivity ratio (IC50 oxic / IC50 hypoxic)” value in [3] was determined as 1.2.

Regarding `O=[N+]([O-])c1nccn1CC(O)CNC1CCC[C@H]1Br` (stereo partly specified), in data set [11], the SER came out at 2.3. This compound returned a Fold reduction in data set [6] of 4.3. Also, the logD in data set [2] was 0.43. For the same compound, the “Hypoxic selectivity ratio (IC50 oxic / IC50 hypoxic)” value in data set [3] stood at 2.5. For the same compound, the C1.6 in the data set listed under Cricetulus griseus is 0.75 mM. Also, in the data set with Mus musculus, the MTD was found to be 1000 mg/kg.

In the case of `O=[N+]([O-])c1nccn1CC(O)CN1C2CCCCCCC21` (stereo unspecified), in [4], the SER is listed as 2.1. The compound also displayed a Fold reduction in data set [6] of 2.6. Besides, in data set [2], the logD was found to be 1.84. Besides, the “Hypoxic selectivity ratio (IC50 oxic / IC50 hypoxic)” value in data set [3] was found to be 1.2. Further, the C1.6 in the data set listed under Cricetulus griseus was determined as 0.75 mM. The MTD with Mus musculus worked out at 500 mg/kg.

Regarding `CC1CCCC2C1N2CC(O)Cn1ccnc1[N+](=O)[O-]` (stereo unspecified), in [11], the SER was found to be 2. Further, in data set [6], the Fold reduction turned out to be 2.1. Moreover, the logD in [2] amounted to 1.55. Moreover, the “Hypoxic selectivity ratio (IC50 oxic / IC50 hypoxic)” value in data set [3] is given as 1. Moreover, the C1.6 in the data set listed under Cricetulus griseus is 0.75 mM. Also, in the data set with Mus musculus, the maximum tolerated dose (MTD) was 500 mg/kg.

Compound `O=[N+]([O-])c1nccn1CC(O)CN1CC1` (stereo unspecified) displayed a Fold reduction in [6] of 6.7. For the same compound, in [2], the logD turned out to be 0.33. Also, in data set [3], the “Hypoxic selectivity ratio (IC50 oxic / IC50 hypoxic)” value is on record as 50. The SER in data set [7] is 1.9. Also, in the data set filed under Cricetulus griseus, the C1.6 is 0.33 mM. Besides, the MTD with Mus musculus was 100 mg/kg.

Consider `CCOC(=O)C1CCC2C(C1)N2CC(O)Cn1ccnc1[N+](=O)[O-]` (stereo unspecified), for which the SER in data set [4] is reported as 2. The logD in data set [2] came out at 1.13. In addition, in [3], the “Hypoxic selectivity ratio (IC50 oxic / IC50 hypoxic)” value is 1.1. In addition, the C1.6 in the data set filed under Cricetulus griseus stood at 3 mM.

In the case of `O=[N+]([O-])c1nccn1CC(O)CNC1C2CCC(C2)[C@@H]1Br` (stereo partly specified), the SER in [4] came out at 2.1. In data set [2], this compound gave a logD of 1.36. The “Hypoxic selectivity ratio (IC50 oxic / IC50 hypoxic)” value in data set [3] is listed as 1.3. The C1.6 in the data set listed under Cricetulus griseus is 0.35 mM.

As for `O=[N+]([O-])c1nccn1CC(O)CNC1CCCC[C@@H]1Br` (stereo partly specified), in data set [12], the SER was 2.4. The compound also yielded a Fold reduction in data set [6] of 4.5. Further, in [2], the logD was found to be 1.21. The “Hypoxic selectivity ratio (IC50 oxic / IC50 hypoxic)” value in data set [3] is listed as 2.5. Besides, the C1.6 in the data set filed under Cricetulus griseus amounted to 0.35 mM. For the same compound, in the data set on Mus musculus, the MTD came out at 700 mg/kg.

`O=[N+]([O-])c1nccn1CC(O)CN1C2CCCC21` (stereo unspecified) registered a Fold reduction in data set [6] of 6.1. In addition, the logD in [2] worked out at 0.37. In addition, in [3], the “Hypoxic selectivity ratio (IC50 oxic / IC50 hypoxic)” value is 2. Also, the SER in data set [7] was found to be 2. For the same compound, the C1.6 in the data set listed under Cricetulus griseus was 0.48 mM. The maximal tolerated dose (MTD) in the data set on Mus musculus is 450 mg/kg.

For the compound `O=[N+]([O-])c1nccn1CC(O)CN1C2CCCCCC21` (stereo unspecified), in data set [4], the SER stood at 1.7. In data set [2], this compound yielded a logD of 1.44. In data set [3], the “Hypoxic selectivity ratio (IC50 oxic / IC50 hypoxic)” value turned out to be 1.4. Further, the C1.6 in the data set listed under Cricetulus griseus was 1 mM.

For orientation: logD means the decadic logarithm of the distribution of all forms, ionised or not, between an organic phase and buffer at a given pH. High values mean a more lipophilic compound, low ones a more hydrophilic compound. The MTD is the highest dose tested that stayed within the study's limit of toxicity.
